One block for each compound: values may come before it.
What was measured:
Assay type in all cases: ADME
Details in all cases: recombinant enzyme
[1] = biological target: T1, UDP-glucuronosyltransferase 1A1 (Homo sapiens, UniProt P22309); test: Drug metabolism assessed as recombinant human C-terminal His-tagged UGT1A1-mediated 17-epiestriol-3-glucuronide formation at 200 uM after 15 to 60 mins by HPLC analysis in presence of UDPGA
T1 sequence (P22309 whole entry): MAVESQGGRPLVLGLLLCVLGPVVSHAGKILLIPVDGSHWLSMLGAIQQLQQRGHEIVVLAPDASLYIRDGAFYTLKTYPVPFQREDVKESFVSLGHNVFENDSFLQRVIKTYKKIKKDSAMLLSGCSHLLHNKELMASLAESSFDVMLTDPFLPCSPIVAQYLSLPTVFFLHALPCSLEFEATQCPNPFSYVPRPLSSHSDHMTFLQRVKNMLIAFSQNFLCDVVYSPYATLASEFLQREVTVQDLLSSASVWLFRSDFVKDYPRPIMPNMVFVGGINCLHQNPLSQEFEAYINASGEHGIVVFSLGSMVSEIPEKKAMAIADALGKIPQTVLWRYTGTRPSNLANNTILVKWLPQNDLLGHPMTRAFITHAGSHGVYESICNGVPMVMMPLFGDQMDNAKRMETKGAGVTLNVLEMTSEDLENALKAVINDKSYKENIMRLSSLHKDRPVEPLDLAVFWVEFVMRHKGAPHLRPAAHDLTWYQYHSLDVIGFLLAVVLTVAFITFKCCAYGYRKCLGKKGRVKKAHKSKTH
Method in brief: (§1)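 Screening at a single substrate concentration of 200 μM, in triplicate. The reaction used 5 or 50 µg of UGT-enriched insect cell membranes in 50 mM phosphate pH 7.4 with 10 mM MgCl₂ and 5 mM UDPGA, 10% final DMSO. Incubation was 15–60 min at 37°C. Perchloric acid stopped the reaction and supernatants were analysed by HPLC. Controls lacked UDPGA. Rates were normalized to relative UGT expression level.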

[2] = biological target: T2, UDP-glucuronosyltransferase 2B17 (Homo sapiens, UniProt O75795); test: Drug metabolism assessed as recombinant human C-terminal His-tagged UGT2B17-mediated 13-epiestradiol-3-glucuronide formation at 200 uM after 15 to 60 mins by HPLC analysis in presence of UDPGA; method in brief: as §1
T2 sequence (O75795 whole entry): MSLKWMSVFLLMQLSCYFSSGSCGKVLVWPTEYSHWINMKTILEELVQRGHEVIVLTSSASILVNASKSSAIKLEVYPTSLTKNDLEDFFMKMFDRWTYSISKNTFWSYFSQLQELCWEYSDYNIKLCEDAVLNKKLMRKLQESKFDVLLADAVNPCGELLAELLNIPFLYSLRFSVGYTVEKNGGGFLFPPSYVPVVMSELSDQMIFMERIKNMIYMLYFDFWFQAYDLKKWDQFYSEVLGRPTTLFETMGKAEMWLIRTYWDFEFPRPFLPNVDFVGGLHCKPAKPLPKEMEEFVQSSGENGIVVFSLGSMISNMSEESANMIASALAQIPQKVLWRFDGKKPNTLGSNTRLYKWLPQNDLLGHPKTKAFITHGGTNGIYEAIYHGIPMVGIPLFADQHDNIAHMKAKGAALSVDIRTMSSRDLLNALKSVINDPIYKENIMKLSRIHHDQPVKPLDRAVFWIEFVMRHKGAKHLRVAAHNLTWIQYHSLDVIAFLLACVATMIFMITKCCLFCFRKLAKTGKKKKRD

[3] = biological target: T3, UDP-glucuronosyltransferase 1A3 (Homo sapiens, UniProt P35503); test: Drug metabolism assessed as recombinant human C-terminal His-tagged UGT1A3-mediated estradiol-3-glucuronide formation at 200 uM after 15 to 60 mins by HPLC analysis in presence of UDPGA; method in brief: as §1
T3 sequence (P35503 whole entry): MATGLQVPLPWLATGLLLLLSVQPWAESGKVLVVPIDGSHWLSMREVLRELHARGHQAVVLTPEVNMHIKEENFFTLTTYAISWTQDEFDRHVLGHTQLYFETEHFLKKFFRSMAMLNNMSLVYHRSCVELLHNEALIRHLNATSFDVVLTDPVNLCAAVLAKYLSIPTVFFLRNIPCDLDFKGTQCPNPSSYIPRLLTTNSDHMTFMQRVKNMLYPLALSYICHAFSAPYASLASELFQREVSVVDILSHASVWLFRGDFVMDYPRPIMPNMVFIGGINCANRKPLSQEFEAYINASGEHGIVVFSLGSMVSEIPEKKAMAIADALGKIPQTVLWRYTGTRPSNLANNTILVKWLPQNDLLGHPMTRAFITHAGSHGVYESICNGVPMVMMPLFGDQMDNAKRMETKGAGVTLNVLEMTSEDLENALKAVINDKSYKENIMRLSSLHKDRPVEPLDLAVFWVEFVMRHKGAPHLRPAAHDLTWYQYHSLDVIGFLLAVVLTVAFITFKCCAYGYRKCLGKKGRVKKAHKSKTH

[4] = biological target: T4, UDP-glucuronosyltransferase 1A4 (Homo sapiens, UniProt P22310); test: Drug metabolism assessed as recombinant human C-terminal His-tagged UGT1A4-mediated estradiol-17-glucuronide formation at 200 uM after 15 to 60 mins by HPLC analysis in presence of UDPGA; method in brief: as §1
T4 sequence (P22310 whole entry): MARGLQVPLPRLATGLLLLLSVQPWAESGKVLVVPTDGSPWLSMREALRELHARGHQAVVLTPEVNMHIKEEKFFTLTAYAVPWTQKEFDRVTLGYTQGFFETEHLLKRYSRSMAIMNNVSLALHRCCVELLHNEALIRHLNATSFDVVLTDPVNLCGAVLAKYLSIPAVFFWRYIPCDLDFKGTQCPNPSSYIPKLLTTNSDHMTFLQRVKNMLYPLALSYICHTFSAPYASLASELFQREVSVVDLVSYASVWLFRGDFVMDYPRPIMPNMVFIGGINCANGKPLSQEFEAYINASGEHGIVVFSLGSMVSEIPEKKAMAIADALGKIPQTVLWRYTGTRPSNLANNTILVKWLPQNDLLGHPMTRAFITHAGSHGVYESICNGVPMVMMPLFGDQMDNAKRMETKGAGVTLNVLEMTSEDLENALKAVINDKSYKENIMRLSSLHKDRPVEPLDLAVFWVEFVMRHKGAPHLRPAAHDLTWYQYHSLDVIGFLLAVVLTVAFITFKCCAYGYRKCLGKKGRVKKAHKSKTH

- Drug metabolism [1]: metabolite_detected
SMILES: C[C@]12CC[C@@H]3c4ccc(O)cc4CC[C@H]3[C@@H]1C[C@@H](O)[C@H]2O

- Drug metabolism [2]: metabolite_detected
SMILES: C[C@@]12CC[C@@H]3c4ccc(O)cc4CC[C@H]3[C@@H]1CC[C@@H]2O

- Drug metabolism [3]: metabolite_detected
- Drug metabolism [4]: metabolite_detected
SMILES: C[C@]12CC[C@@H]3c4ccc(O)cc4CC[C@H]3[C@@H]1CC[C@@H]2O [ESTRADIOL]

— ChEMBL document CHEMBL3525985, “Regiospecificity and stereospecificity of human UDP-glucuronosyltransferases in the glucuronidation of estriol, 16-epiestriol, 17-epiestriol, and 13-epiestradiol” (Drug Metab Dispos, 2013)
